Assay [1] in a line: Antioxidant activity assessed as inhibition of AAPH-induced peroxyl radical formation at 0.3 to 2 uM preincubated for 15 mins followed by AAPH addition measured every 1 min for 120 mins by ORAC-FL assay relative to trolox. The format is functional. The gist of the method:
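Fluorescein (70 nM final) and compound (0.3–2 µM, in methanol) were mixed in 75 mM sodium phosphate pH 7.4 and pre-incubated 15 min at 37 °C. AAPH (18 mM final) was then added. Fluorescence (ex 485, em 528 nm) was read every minute for 120 min. Net AUC was taken after subtracting a methanol blank and expressed relative to trolox. Triplicates, at least three independent assays.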

Assay [2] in a line: Antioxidant activity assessed as superoxide radical scavenging activity at 30 uM by cyclic voltammetric analysis. In kind it is functional. In short, it runs like this: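 Cyclic voltammetry was run at room temperature with a three-electrode cell in DMSO, with compound at 30 µM final. Scavenging (%) was calculated as [(Ipc blank − Ipc aox)/Ipc blank] × 100 from the cathodic peak current without and with compound. Three replicates; significance was set at p < 0.05.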

Assay [3] can be described thus: Antioxidant activity assessed as hydroxyl radical scavenging activity at 4 mM after 5 mins by ESR spectrometric analysis. The format is functional. The gist of the method:
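Hydroxyl radicals came from a non-catalytic Fenton-type system: DMF, NaOH (3 mM), DMPO spin trap (30 mM final) and 30% H2O2, with compound at 4 mM final. The DMPO-OH adduct was read by X-band ESR (9.7 GHz) at room temperature 5 min after mixing. A control without antioxidant was included. Values are given as % scavenging.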

The subject of assay [4] is Radical scavenging activity. Kind of assay: Antioxidant activity assessed as DPPH radical scavenging activity at 1 mM after 5 mins by ESR spectrometric analysis. The format is functional. The gist of the method:
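Reaction mixtures held DPPH and test compound, each at 1.0 mM, both made up in acetonitrile. A control lacked compound. ESR signal was recorded 5 min after mixing at 9.81 GHz with 20 mW microwave power, 0.95 G modulation amplitude and 59 db receiver gain. Values are given as % DPPH scavenging.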
For orientation: DPPH is a stable violet radical that fades when it is reduced.

Assay [5] concerns Radical scavenging activity. Kind of assay: Antioxidant activity assessed as DPPH radical scavenging activity measured at 5 mins by ESR spectrometric analysis.
A short description of assay [6]: Antioxidant activity assessed as inhibition of AAPH-induced peroxyl radical formation by ORAC-FL assay relative to trolox. In kind it is functional. In short, it runs like this:
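Peroxyl scavenging in 75 mM sodium phosphate buffer pH 7.4 with fluorescein (70 nM final), using test compounds in methanol from 0.3 to 2 units. The mix was pre-incubated 15 min at 37 °C, then AAPH (18 mM final) was added. Fluorescence (ex 485, em 528 nm) was read every 1 min for 120 min. Net AUC was taken against a methanol blank and expressed relative to trolox standards. Triplicates, ≥3 independent runs.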

With `Cc1cccc2cc(-c3cc(O)c(O)c(O)c3)c(=O)oc12`, in assay [1], the fold change (FC) amounted to 5.3. Besides, the results for the Activity in assay [2], in assay [3] and in assay [4] were 76.5%, 100% and 100%, respectively.

Regarding `Cc1ccc2oc(=O)c(-c3ccccc3O)cc2c1`, in assay [1], the fold change (FC) was determined as 8.4. In addition, the results for the Activity in assay [2], in assay [3] and in assay [4] were 25%, 100% and 10.6%, respectively.

With `Cc1ccc2oc(=O)c(-c3ccc(O)c(O)c3)cc2c1`, the fold change (FC) in assay [1] was determined as 5.3. For the same compound, the Activity in assay [2] turned out to be 28.9%; in assay [3], 6.05%; in assay [4] it was 28.3%.

With `Cc1ccc(-c2cc3cccc(O)c3oc2=O)cc1`, the fold change (FC) in assay [1] was determined as 6.3. Besides, the Activity in assay [2] turned out to be 17.4%; in assay [3], 16%; in assay [4], 28.6%.

As to `O=c1c(O)c(-c2ccc(O)c(O)c2)oc2cc(O)cc(O)c12`, the Activity in assay [5] was determined as 20%. Besides, in assay [6], the fold change (FC) is 7.28.

As for `Oc1cc(O)c2c(c1)OC(c1ccc(O)c(O)c1)C(O)C2` (stereo not given), the Activity in assay [5] came out at 44.5%. The fold change (FC) in assay [6] was determined as 6.76.

Consider `Cc1ccc2oc(=O)c(-c3cccc(O)c3)cc2c1`, for which the fold change (FC) in assay [1] was 6.7. For the same compound, the Activity was 17.5% in assay [2], 5.2% in assay [3] and 3.4% in assay [4].

Consider `Cc1cccc2cc(-c3cc(O)cc(O)c3)c(=O)oc12`, for which the fold change (FC) in assay [1] is 5.5. The Activity is 22.6% in assay [2], 75% in assay [3] and 11.2% in assay [4].

In the case of `Cc1cccc2cc(-c3ccc(O)c(O)c3)c(=O)oc12`, in assay [1], the fold change (FC) is 5.7. The values for the Activity in assay [2], in assay [3] and in assay [4] were 77.3%, 100% and 66.7%, respectively.

For the compound `O=c1oc2c(O)cccc2cc1-c1ccc(O)cc1`, in assay [1], the fold change (FC) is 13.5. The Activity in assay [2] was 71.5%; in assay [3], 100%; in assay [4], 65.9%.

As for `Cc1ccc2oc(=O)c(-c3ccc(O)cc3)cc2c1`, the fold change (FC) in assay [1] worked out at 6.1. The Activity was determined as 17.4% in assay [2], 100% in assay [3] and 27.7% in assay [4].
